Measured values as given in ChEMBL document CHEMBL5724801, “EUbOPEN Chemogenomics Library - Multiplex” (2024).
Where “and” joins values, the source holds several entries; their conditions need not be identical. Identical values can stand only once.

Tested on: U2OS
Experiment: Multiplex assay against U2OS
Format: toxicity, cell-based
Settings: human
Outline: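 Four dyes were applied at seeding to live cells: Hoechst33342, BioTracker Green Microtubule Cytoskeleton Dye, MitoTracker Red and Annexin V Alexa Fluor 680. Imaging after compound addition used a CQ1 microscope at 37°C and 5% CO2. CellPathfinder machine-learning gating then sorted cells into Hoechst high-intensity objects or normal cells, normal cells into healthy, pyknosed or fragmented nuclei, and pyknosed cells into mitotic or apoptotic, with tubulin, mitochondrial-mass and membrane-permeability phenotypes given as per cents of healthy-nucleus cells.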

[1] = 12 h, 1 µM, compound concentration 1 uM
[2] = 12 h, 10 µM, compound concentration 10 uM
[3] = 24 h, 1 µM, compound concentration 1 uM
[4] = 24 h, 10 µM, compound concentration 10 uM
[5] = 48 h, 1 µM, compound concentration 1 uM
[6] = 48 h, 10 µM, compound concentration 10 uM

Cc1c(C(=O)NCCCN(C)C)sc2ncnc(Nc3ccc(F)cc3OC(C)CF)c12 (centres undefined)
Population Apoptotic (%) [1]: 44.9% and 30.77%
Population Fragmented Nuclei (%) [1]: 1.42% and 2.65%
Population Healthy Nuclei (%) [1]: 84.66% and 80.13%
Population Hoechst High Intensity Objects (%) [1]: 0%
Population Membrane Permeable-Phenotype (%) [1]: 0.67% and 4.13%
Population Mitochondria Different-Phenotype (%) [1]: 0% and 15.7%
Population Mitotic Cells (%) [1]: 55.1% and 69.23%
Population Normal (%) [1]: 100%
Population Pyknosed Nuclei (%) [1]: 13.92% and 17.22%
Population Tubulin-Different-Phenotype (%) [1]: 2.68% and 0%
Total Cell Count [1]: 352 and 151
Population Apoptotic (%) [2]: 33.33% and 29.55%
Population Fragmented Nuclei (%) [2]: 6.74% and 4.73%
Population Healthy Nuclei (%) [2]: 69.66% and 65.54%
Population Hoechst High Intensity Objects (%) [2]: 0%
Population Membrane Permeable-Phenotype (%) [2]: 10.97% and 18.56%
Population Mitotic Cells (%) [2]: 66.67% and 70.45%
Population Normal (%) [2]: 100%
Population Pyknosed Nuclei (%) [2]: 23.6% and 29.73%
Population Tubulin-Different-Phenotype (%) [2]: 31.61% and 29.9%
Population Apoptotic (%) [3]: 56% and 51.85%
Population Fragmented Nuclei (%) [3]: 3.61% and 5.17%
Population Healthy Nuclei (%) [3]: 85.77% and 79.31%
Population Hoechst High Intensity Objects (%) [3]: 0%
Population Membrane Permeable-Phenotype (%) [3]: 1.49% and 4.35%
Population Mitotic Cells (%) [3]: 44% and 48.15%
Population Normal (%) [3]: 100%
Population Pyknosed Nuclei (%) [3]: 10.62% and 15.52%
Population Tubulin-Different-Phenotype (%) [3]: 1.98% and 0%
Total Cell Count [3]: 471 and 174
Population Apoptotic (%) [4]: 35% and 38.46%
Population Fragmented Nuclei (%) [4]: 3.34% and 4.57%
Population Healthy Nuclei (%) [4]: 63.26% and 58.29%
Population Hoechst High Intensity Objects (%) [4]: 0%
Population Membrane Permeable-Phenotype (%) [4]: 3.96% and 12.75%
Population Mitotic Cells (%) [4]: 65% and 61.54%
Population Normal (%) [4]: 100%
Population Pyknosed Nuclei (%) [4]: 33.4% and 37.14%
Population Tubulin-Different-Phenotype (%) [4]: 59.08% and 40.2%
Total Cell Count [4]: 479 and 175
Population Apoptotic (%) [5]: 48.89% and 51.28%
Population Fragmented Nuclei (%) [5]: 4.16% and 5.07%
Population Healthy Nuclei (%) [5]: 85.73% and 80.8%
Population Hoechst High Intensity Objects (%) [5]: 0%
Population Membrane Permeable-Phenotype (%) [5]: 1.31% and 1.35%
Population Mitochondria Different-Phenotype (%) [5]: 0.13% and 8.52%
Population Mitotic Cells (%) [5]: 51.11% and 48.72%
Population Normal (%) [5]: 100%
Population Pyknosed Nuclei (%) [5]: 10.11% and 14.13%
Population Tubulin-Different-Phenotype (%) [5]: 2.1% and 0.45%
Population Apoptotic (%) [6]: 53.75% and 63.55%
Population Fragmented Nuclei (%) [6]: 4.47% and 3.47%
Population Healthy Nuclei (%) [6]: 48.42% and 34.68%
Population Hoechst High Intensity Objects (%) [6]: 0.19% and 1.14%
Population Membrane Permeable-Phenotype (%) [6]: 12.31% and 18.33%
Population Mitotic Cells (%) [6]: 46.25% and 36.45%
Population Normal (%) [6]: 99.81% and 98.86%
Population Pyknosed Nuclei (%) [6]: 47.11% and 61.85%
Population Tubulin-Different-Phenotype (%) [6]: 44.62% and 53.33%

C[C@H](NC(=O)c1c(C(F)F)nn(C)c1Oc1cccc(C(F)(F)F)c1)c1ccc(C(=O)O)cc1 [PALUPIPRANT]
Population Apoptotic (%) [1]: 60% and 91%
Population Fragmented Nuclei (%) [1]: 27% and 12%
Population Healthy Nuclei (%) [1]: 63% and 78%
Population Hoechst High Intensity Objects (%) [1]: 3% and 0%
Population Membrane Permeable-Phenotype (%) [1]: 4%
Population Mitochondria Different-Phenotype (%) [1]: 1% and 0%
Population Normal (%) [1]: 96% and 99%
Population Pyknosed Nuclei (%) [1]: 8% and 9%
Population Tubulin-Different-Phenotype (%) [1]: 1% and 2%
Total Cell Count [1]: 266 and 132
Population Apoptotic (%) [2]: 83% and 100%
Population Fragmented Nuclei (%) [2]: 28% and 13%
Population Healthy Nuclei (%) [2]: 62% and 77%
Population Hoechst High Intensity Objects (%) [2]: 3%
Population Membrane Permeable-Phenotype (%) [2]: 7% and 5%
Population Mitochondria Different-Phenotype (%) [2]: 4% and 2%
Population Mitotic Cells (%) [2]: 16% and 0%
Population Normal (%) [2]: 96%
Population Pyknosed Nuclei (%) [2]: 8%
Population Tubulin-Different-Phenotype (%) [2]: 5% and 2%
Total Cell Count [2]: 293 and 117
Population Apoptotic (%) [3]: 87% and 94%
Population Fragmented Nuclei (%) [3]: 20% and 14%
Population Healthy Nuclei (%) [3]: 72% and 73%
Population Hoechst High Intensity Objects (%) [3]: 2% and 1%
Population Membrane Permeable-Phenotype (%) [3]: 4% and 5%
Population Mitochondria Different-Phenotype (%) [3]: 1% and 0%
Population Mitotic Cells (%) [3]: 12% and 5%
Population Normal (%) [3]: 97% and 98%
Population Pyknosed Nuclei (%) [3]: 7% and 11%
Population Tubulin-Different-Phenotype (%) [3]: 3% and 5%
Total Cell Count [3]: 316 and 147
Population Apoptotic (%) [4]: 91%
Population Fragmented Nuclei (%) [4]: 18% and 13%
Population Healthy Nuclei (%) [4]: 74% and 77%
Population Hoechst High Intensity Objects (%) [4]: 2%
Population Membrane Permeable-Phenotype (%) [4]: 5%
Population Mitochondria Different-Phenotype (%) [4]: 3% and 1%
Population Mitotic Cells (%) [4]: 8%
Population Normal (%) [4]: 97%
Population Pyknosed Nuclei (%) [4]: 7% and 8%
Population Tubulin-Different-Phenotype (%) [4]: 1% and 0%
Total Cell Count [4]: 339 and 139
Population Apoptotic (%) [5]: 82% and 92%
Population Fragmented Nuclei (%) [5]: 15%
Population Healthy Nuclei (%) [5]: 73% and 70%
Population Hoechst High Intensity Objects (%) [5]: 2% and 0%
Population Membrane Permeable-Phenotype (%) [5]: 3%
Population Mitochondria Different-Phenotype (%) [5]: 1% and 0%
Population Mitotic Cells (%) [5]: 17% and 7%
Population Normal (%) [5]: 97% and 99%
Population Pyknosed Nuclei (%) [5]: 11% and 13%
Population Tubulin-Different-Phenotype (%) [5]: 1% and 2%
Total Cell Count [5]: 426 and 207
Population Apoptotic (%) [6]: 91% and 85%
Population Fragmented Nuclei (%) [6]: 18% and 14%
Population Healthy Nuclei (%) [6]: 73% and 79%
Population Hoechst High Intensity Objects (%) [6]: 2% and 1%
Population Membrane Permeable-Phenotype (%) [6]: 5% and 1%
Population Mitochondria Different-Phenotype (%) [6]: 3% and 1%
Population Mitotic Cells (%) [6]: 8% and 14%
Population Normal (%) [6]: 97% and 98%
Population Pyknosed Nuclei (%) [6]: 7% and 6%
Population Tubulin-Different-Phenotype (%) [6]: 3% and 0%
Total Cell Count [6]: 463 and 223
